Data published in ChEMBL document CHEMBL1145801, “Inhibition of Cdc25 phosphatases by indolyldihydroxyquinones” (J Med Chem, 2003).

Legend:
[1] = Inhibitory constant of compound against Cdc25 phosphatase was determined
[2] = molecular target: T1, M-phase inducer phosphatase 2 (Homo sapiens, UniProt P30305); assay: Eight point inhibitory concentration against Cell division cycle 25B was determined
T1 sequence (P30305 whole entry): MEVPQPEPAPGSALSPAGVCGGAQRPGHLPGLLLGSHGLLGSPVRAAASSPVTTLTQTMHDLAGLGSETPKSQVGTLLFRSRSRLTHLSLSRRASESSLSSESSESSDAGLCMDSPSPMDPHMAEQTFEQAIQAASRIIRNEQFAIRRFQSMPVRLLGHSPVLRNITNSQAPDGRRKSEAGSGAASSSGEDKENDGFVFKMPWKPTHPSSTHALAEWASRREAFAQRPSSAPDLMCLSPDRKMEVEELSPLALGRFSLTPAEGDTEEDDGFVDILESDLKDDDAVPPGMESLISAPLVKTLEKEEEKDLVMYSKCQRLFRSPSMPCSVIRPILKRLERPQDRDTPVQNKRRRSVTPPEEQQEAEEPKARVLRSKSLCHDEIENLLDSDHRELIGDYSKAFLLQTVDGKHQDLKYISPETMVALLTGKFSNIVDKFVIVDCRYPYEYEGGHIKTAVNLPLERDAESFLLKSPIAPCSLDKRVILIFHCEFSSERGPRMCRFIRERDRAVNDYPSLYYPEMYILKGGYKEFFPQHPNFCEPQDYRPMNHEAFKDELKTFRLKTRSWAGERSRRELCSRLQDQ
How it was run: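 Cdc25B activity read by UV-vis at 477 nm as product formed from 3-O-methylfluorescein phosphate (mFP) at 50 μM (~5 × Km), time-dependent, initial-velocity conditions (2–5% turnover); eight inhibitor concentrations, IC50 fitted to eq 1. Each reaction compared with a simultaneous no-inhibitor control; selected compounds run in duplicate.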

[3] = molecular target: T2, M-phase inducer phosphatase 2 (Homo sapiens) (UniProt P30305); assay: Percent inhibition of cell division cycle 25B at 50 uM
T2 sequence (whole entry): T1 sequence (P30305 whole entry)
How it was run: (§1)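 Single-point screen at 50 μM inhibitor against Cdc25A, Cdc25B or Cdc25C with 50 μM 3-O-methylfluorescein phosphate, product followed at 477 nm in time-dependent assays. Activity was compared with a simultaneous no-inhibitor control, and selected compounds were run in duplicate (average error ±7%).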

[4] = molecular target: T3, M-phase inducer phosphatase 3 (Homo sapiens, UniProt P30307); assay: Eight point inhibitory concentration against Cell division cycle 25 degree C was determined
T3 sequence (P30307 whole entry): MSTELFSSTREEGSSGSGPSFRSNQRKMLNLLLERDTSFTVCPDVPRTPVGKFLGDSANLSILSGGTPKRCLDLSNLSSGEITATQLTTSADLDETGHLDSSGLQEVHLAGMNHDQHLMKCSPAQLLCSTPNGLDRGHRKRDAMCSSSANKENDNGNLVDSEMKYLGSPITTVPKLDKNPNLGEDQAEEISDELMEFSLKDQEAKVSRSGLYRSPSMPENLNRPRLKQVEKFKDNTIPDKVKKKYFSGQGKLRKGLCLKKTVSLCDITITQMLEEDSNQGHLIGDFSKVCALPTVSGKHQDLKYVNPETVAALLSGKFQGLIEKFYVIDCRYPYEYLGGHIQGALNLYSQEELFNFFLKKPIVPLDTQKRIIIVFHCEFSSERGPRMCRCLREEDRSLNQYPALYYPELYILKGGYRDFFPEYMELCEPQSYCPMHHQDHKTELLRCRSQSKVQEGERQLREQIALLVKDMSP
How it was run: (§2)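 Phosphatase activity measured with 3-O-methylfluorescein phosphate at 50 μM (~5 × Km), product formation followed at 477 nm by UV-vis under initial velocity conditions (2–5% turnover) in time-dependent assays. Eight inhibitor concentrations were used, and IC50 was obtained by fitting to a dose–response equation.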

[5] = molecular target: T4, M-phase inducer phosphatase 3 (Homo sapiens) (UniProt P30307); assay: Percent inhibition of cell division cycle 25 degree C at 50 uM; how it was run: as §1
T4 sequence (whole entry): T3 sequence (P30307 whole entry)

[6] = molecular target: T5, M-phase inducer phosphatase 1 (Homo sapiens, UniProt P30304); assay: Eight point inhibitory concentration against Cell division cycle 25A was determined; how it was run: as §2
T5 sequence (P30304 whole entry): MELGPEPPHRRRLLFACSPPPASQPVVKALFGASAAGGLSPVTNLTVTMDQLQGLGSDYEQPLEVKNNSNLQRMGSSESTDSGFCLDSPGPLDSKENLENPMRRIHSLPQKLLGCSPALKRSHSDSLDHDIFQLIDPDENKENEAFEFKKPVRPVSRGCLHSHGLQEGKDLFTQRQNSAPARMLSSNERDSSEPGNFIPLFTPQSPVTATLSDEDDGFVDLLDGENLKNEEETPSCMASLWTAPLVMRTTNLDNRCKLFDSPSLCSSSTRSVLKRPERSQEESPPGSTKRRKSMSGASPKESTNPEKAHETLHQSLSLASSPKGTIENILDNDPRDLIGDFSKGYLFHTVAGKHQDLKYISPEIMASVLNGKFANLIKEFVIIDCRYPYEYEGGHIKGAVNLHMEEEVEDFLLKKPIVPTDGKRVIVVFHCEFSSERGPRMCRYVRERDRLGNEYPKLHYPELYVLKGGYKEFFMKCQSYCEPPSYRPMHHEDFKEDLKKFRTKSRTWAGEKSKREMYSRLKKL

[7] = molecular target: T6, M-phase inducer phosphatase 1 (Homo sapiens) (UniProt P30304); assay: Percent inhibition of cell division cycle 25A at 50 uM; how it was run: as §1
T6 sequence (whole entry): T5 sequence (P30304 whole entry)

[8] = molecular target: T1, M-phase inducer phosphatase 2; assay: Inhibitory concentration of compound against Cell division cycle 25B was determined using CDK2-p-TpY/Cyclin A as a substrate
How it was run: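 Cdc25B dephosphorylation of 300 nM Cdk2-pTpY/CycA protein substrate was run in time-dependent assays at eight inhibitor concentrations to give IC50. Reactions were quenched with TCA, and bovine serum albumin carrier (1 mg/mL) was added only after the quench so that it was absent during inhibitor exposure.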

[9] = molecular target: T1, M-phase inducer phosphatase 2; assay: Inhibitory constant of compound against Cell division cycle 25B was determined using mFP as a substrate
[10] = molecular target: T7, M-phase inducer phosphatase 2 (Homo sapiens, UniProt P30305); assay: Inhibitory constant of compound against Cell division cycle 25B was determined
[11] = molecular target: T8, M-phase inducer phosphatase 2 (Homo sapiens, UniProt P30305, E488Q); assay: Inhibitory concentration of compound against mutant E474Q of Cell division cycle 25B was determined
How it was run: (§3)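 Cdc25B catalytic-domain point mutants, a truncated form and wild type were assayed with 3-O-methylfluorescein phosphate as substrate, monitored at 477 nm under initial velocity conditions. Values are the mean of two separate determinations.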

[12] = molecular target: M-phase inducer phosphatase 2 (Homo sapiens, UniProt P30305, E492Q); assay: Inhibitory concentration of compound against mutant E478Q of Cell division cycle 25B was determined; how it was run: as §3
[13] = molecular target: T9, M-phase inducer phosphatase 2 (Homo sapiens, UniProt P30305, F489A); assay: Inhibitory concentration of compound against mutant F475A of Cell division cycle 25B was determined; how it was run: as §3
[14] = molecular target: M-phase inducer phosphatase 2 (Homo sapiens, UniProt P30305, M545A); assay: Inhibitory concentration of compound against mutant M531A of Cell division cycle 25B was determined; how it was run: as §3
[15] = molecular target: T10, M-phase inducer phosphatase 2 (Homo sapiens, UniProt P30305, R496L); assay: Inhibitory concentration of compound against mutant R482L of Cell division cycle 25B was determined; how it was run: as §3
[16] = molecular target: M-phase inducer phosphatase 2 (Homo sapiens, UniProt P30305, R506L); assay: Inhibitory concentration of compound against mutant R492L of Cell division cycle 25B was determined; how it was run: as §3
[17] = molecular target: M-phase inducer phosphatase 2 (Homo sapiens, UniProt P30305, R558L); assay: Inhibitory concentration of compound against mutant R544L of Cell division cycle 25B was determined; how it was run: as §3
[18] = molecular target: T7, M-phase inducer phosphatase 2; assay: Inhibitory concentration of compound against truncated mutant of Cell division cycle 25B was determined; how it was run: as §3
[19] = molecular target: T7, M-phase inducer phosphatase 2; assay: Inhibitory concentration of compound against mutant WT of Cell division cycle 25B was determined; how it was run: as §3
[20] = molecular target: M-phase inducer phosphatase 2 (Homo sapiens, UniProt P30305, Y542F); assay: Inhibitory concentration of compound against mutant Y528F of Cell division cycle 25B was determined; how it was run: as §3
[21] = molecular target: T9, M-phase inducer phosphatase 2; assay: Inhibitory concentration of compound against mutant F475A of Cdc25B phosphatase was determined
How it was run: (§4)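 Cdc25B catalytic domain constructs (wild-type, site-directed point mutants, truncated); activity with 3-O-methylfluorescein phosphate at 50 μM (~5 × Km), product read at 477 nm by UV-vis under initial velocity (2–5% turnover); eight inhibitor concentrations, IC50 fitted; values are mean of two determinations.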

[22] = molecular target: T1, M-phase inducer phosphatase 2; assay: Inhibitory concentration of compound against Cdc25B phosphatase was determined using CDK2-p-TpY/Cyclin A as a substrate
How it was run: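 Cdc25B IC50 with Cdk2-pTpY/CycA protein substrate at 300 nM; eight inhibitor concentrations; time-dependent assays; 1 mg/mL BSA carrier added only after TCA quench, not during reaction.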

[23] = molecular target: T1, M-phase inducer phosphatase 2; assay: Inhibitory constant of compound against Cdc25B phosphatase was determined using mFP as a substrate
[24] = molecular target: T8, M-phase inducer phosphatase 2; assay: Inhibitory concentration of compound against mutant E474Q of Cdc25B phosphatase was determined; how it was run: as §4
[25] = molecular target: T10, M-phase inducer phosphatase 2; assay: Inhibitory concentration of compound against mutant R482L of Cdc25B phosphatase was determined; how it was run: as §4
[26] = molecular target: T7, M-phase inducer phosphatase 2; assay: Inhibitory concentration of compound against mutant WT of Cdc25B phosphatase was determined; how it was run: as §4
[27] = molecular target: T7, M-phase inducer phosphatase 2; assay: Inhibitory concentration of compound against truncated mutant of Cdc25B phosphatase was determined; how it was run: as §4
[28] = molecular target: T4, M-phase inducer phosphatase 3 (Homo sapiens); assay: Percent inhibition against Cdc25C phosphatase at 50 uM of compound; how it was run: as §1

T9 sequence (P30305 whole entry F489A): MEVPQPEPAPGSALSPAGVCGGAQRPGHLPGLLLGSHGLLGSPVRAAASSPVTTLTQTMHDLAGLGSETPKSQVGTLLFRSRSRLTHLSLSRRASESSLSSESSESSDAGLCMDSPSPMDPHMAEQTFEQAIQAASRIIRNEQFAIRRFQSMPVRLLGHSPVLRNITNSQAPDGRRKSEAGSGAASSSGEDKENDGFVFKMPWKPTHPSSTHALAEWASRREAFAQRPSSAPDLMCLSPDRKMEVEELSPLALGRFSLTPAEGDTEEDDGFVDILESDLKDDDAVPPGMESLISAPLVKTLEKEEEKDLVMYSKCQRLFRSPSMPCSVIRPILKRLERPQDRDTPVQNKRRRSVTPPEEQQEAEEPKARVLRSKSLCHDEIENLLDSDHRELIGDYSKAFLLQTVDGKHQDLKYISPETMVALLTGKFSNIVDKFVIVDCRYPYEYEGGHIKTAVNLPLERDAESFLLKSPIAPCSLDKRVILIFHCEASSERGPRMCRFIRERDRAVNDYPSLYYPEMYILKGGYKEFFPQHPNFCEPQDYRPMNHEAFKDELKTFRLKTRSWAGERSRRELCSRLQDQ
T10 sequence (P30305 whole entry R496L): as the sequence (P30305 whole entry F489A) above, with A489F, R496L counted along it
T8 sequence (P30305 whole entry E488Q, the tested form may be a part): as the sequence (P30305 whole entry F489A) above, with E488Q, A489F counted along it
M-phase inducer phosphatase 2 (Homo sapiens, UniProt P30305, Y542F), sequence (P30305 whole entry Y542F): as the sequence (P30305 whole entry F489A) above, with A489F, Y542F counted along it
M-phase inducer phosphatase 2 (Homo sapiens, UniProt P30305, R506L), sequence (P30305 whole entry R506L): as the sequence (P30305 whole entry F489A) above, with A489F, R506L counted along it
M-phase inducer phosphatase 2 (Homo sapiens, UniProt P30305, R558L), sequence (P30305 whole entry R558L, the tested form may be a part): as the sequence (P30305 whole entry F489A) above, with A489F, R558L counted along it
M-phase inducer phosphatase 2 (Homo sapiens, UniProt P30305, E492Q), sequence (P30305 whole entry E492Q): as the sequence (P30305 whole entry F489A) above, with A489F, E492Q counted along it
M-phase inducer phosphatase 2 (Homo sapiens, UniProt P30305, M545A), sequence (P30305 whole entry M545A): as the sequence (P30305 whole entry F489A) above, with A489F, M545A counted along it

IC50 [2] [µM] | inhibition [3] [%] | IC50 [4] [µM] | inhibition [5] [%] | IC50 [6] [µM] | inhibition [7] [%] | Structure (SMILES) | other results
– | – | – | – | – | – | CC(C)=CCC/C(C)=C/CC/C(C)=C/Cc1c(Cl)cc(Cl)c2c(C3=C(O)C(O)=CC(=O)C3=O)c[nH]c12 | Ki [1]: 0.47 µM
14 | 92 | 40 | 81 | 4.2 | 100 | O=C1C=C(O)C(=O)C(c2c[nH]c3cc(Cl)ccc23)=C1O | –
2.5 | 92 | 27 | 91 | 2.5 | 99 | O=C1C=C(O)C(=O)C(c2c[nH]c3c(-c4ccccc4)cccc23)=C1O | –
2.3 | – | 8.8 | – | 5 | – | CC(C)=CCc1c(Cl)cc(Cl)c2c(C3=C(O)C(O)=CC(=O)C3=O)c[nH]c12 | IC50 [8]: 8.6 µM; Ki [9]: 0.43 µM
2.4 | 89 | 3.5 | 85 | 2.4 | 96 | CC(C)=CCC/C(C)=C/CC/C(C)=C/Cc1cccc2c(C3=C(O)C(O)=CC(=O)C3=O)c[nH]c12 | Ki [10]: 0.64 µM
4.2 | 97 | 6.9 | 85 | 4.2 | 98 | O=C1C=C(O)C(=O)C(c2c[nH]c3c(OCc4ccccc4)cccc23)=C1O | –
5.6 | 99 | 15 | 84 | 4.1 | 100 | CC(C)=CCc1cccc2c(C3=C(O)C(O)=CC(=O)C3=O)c[nH]c12 | IC50 [11]: > 50 µM; IC50 [12]: 6.5 µM; IC50 [8]: 28.2 µM; IC50 [13]: > 50 µM; IC50 [14]: 6.5 µM; IC50 [15]: 40 µM; IC50 [16]: 11 µM; IC50 [17]: 12 µM; IC50 [18]: 33 µM; IC50 [19]: 6.4 µM; Ki [9]: 0.64 µM; IC50 [20]: 15 µM
18 | 75 | 30 | 69 | 25 | 33 | O=C1C=C(O)C(=O)C(c2c[nH]c3ccccc23)=C1O | IC50 [21]: 76 µM; IC50 [22]: > 50 µM; Ki [23]: 13 µM; IC50 [24]: 200 µM; IC50 [25]: 73 µM; IC50 [26]: 18 µM; IC50 [27]: 34 µM
7.2 | 33 | > 50 | 37 | 7.2 | 93 | CC(C)(C)c1cccc2c(C3=C(O)C(O)=CC(=O)C3=O)c[nH]c12 | –
59 | 23 | > 50 | 79 | 4.2 | 72 | CCCc1cccc2c(C3=C(O)C(O)=CC(=O)C3=O)c[nH]c12 | –
– | 61 | – | – | 8.1 | 100 | Cc1ccc2[nH]cc(C3=C(O)C(O)=CC(=O)C3=O)c2c1 | inhibition [28]: 55%
